Only some compounds are listed: those with a hit (about 1.1% of all), similar ones and a draw of the others.
MT1-MMP act inh: blockers of MT1-MMP proenzyme processing, primary screen, HT1080 RFP-PRO-GFP cells, GFP/RFP fluorescence. AID 651647, 2012. GFP/RFP ratio fluorescence, overnight; percent of plate control window, DMSO zero. GFP/RFP ratio change, % at 20 µM. 0.061% of 360,000 active. Matrix metalloproteinase-14 (Homo sapiens), P50281;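 active = GFP/RFP ratio change of at least 30% with cell ATP level not reduced by more than half and red fluorescence within 50% of control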
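Assay system: HT1080 cells carrying an RFP-PRO-GFP reporter | Dosing: Single dose of 20 µM compound, 1% DMSO final | Incubation: Cells overnight before dosing, compound overnight, 37 °C, 5% CO2 | Evaluation: GFP/RFP fluorescence ratio | Control set: DMSO and RFP-L50D-GFP cell wells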
Vif inh: HIV Vif self-association inhibitors, primary screen, imaging, HEK293T, single point | HEK293T cells, Vif self-association by quenched fluorescence, 24 h | AID 602346, 2012 | inhibition, % at 7.49 µM | 0.35% of 340,000 active; in the data active = inhibition above about 50%, passing the limit was not always enough; inconclusive = no clear call, values can overlap the other calls; inactive = below about 31%
DAGLB inhibitor: DAGLB lipase inhibitors, primary screen, biochemical, fluorescence, HTS. Diacylglycerol lipase-beta (Homo sapiens), Q8NCG7. HEK293T DAGLB membrane lysate, EnzChek fluorogenic substrate. AID 504411, 2011. 0.059% of 340,000 active. inhibition, % at 5.17 µM; in the data active = inhibition above about 34%;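 also: 0% = enzyme with vehicle and 100% = wells lacking enzyme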
NR2E3 ag-1: NR2E3 agonists in two-hybrid cells, primary screen, cell-based, luminescence, CHO-S, Gal4-NCOR/VP16-NR2E3; Photoreceptor-specific nuclear receptor (Homo sapiens), Q9Y5X4; luciferase; inhibition of corepressor binding, % at 3.98 µM; 0.35% of 360,000 active;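 active = inhibition above the mean of all tested compounds plus 3 SD, cut at about 70% in these data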;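 also: 0% = DMSO with NR2E3 transfected cells and 100% = cells lacking NR2E3 construct; higher means lower luciferase signal from less NR2E3 corepressor binding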
Target sequence (Q9Y5X4 whole entry, looked up, the tested form may be a part): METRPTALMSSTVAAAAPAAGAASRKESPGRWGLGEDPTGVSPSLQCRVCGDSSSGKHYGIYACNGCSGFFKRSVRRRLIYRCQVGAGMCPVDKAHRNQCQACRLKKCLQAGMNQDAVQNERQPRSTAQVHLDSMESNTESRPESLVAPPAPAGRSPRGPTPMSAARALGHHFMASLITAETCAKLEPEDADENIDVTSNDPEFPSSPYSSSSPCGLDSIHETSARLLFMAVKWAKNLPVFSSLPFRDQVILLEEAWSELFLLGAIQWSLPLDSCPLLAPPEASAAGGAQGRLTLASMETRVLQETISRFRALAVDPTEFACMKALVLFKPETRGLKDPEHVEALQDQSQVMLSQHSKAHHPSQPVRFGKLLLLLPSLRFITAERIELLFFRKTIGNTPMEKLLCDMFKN
NR2E3 ag-2: inhibitors of NR2E3-RetCOR corepressor binding, primary screen, NR2E3 agonist project, biochemical, TR-FRET, GST-NR2E3, biotin-RetCOR | AID 2300, 2010 | 1536-well | 0.12% of 320,000 active | inhibition of corepressor binding, % at 4.78 µM;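 active = percent inhibition above the cutoff of mean plus 3 SD of all tested compounds, set per screening campaign, cut at about 20% in these data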;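 also: 0% = DMSO wells and 100% = biotin wells as full block of FRET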
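Material: NR2E3–RetCOR corepressor complex / Amount: 1.35 nM GST-NR2E3 / Medium: Tris pH 7.5 / Compound: single nominal compound dose of 4.8 µM / Incubation: 5 h at 4 °C / Technique: TR-FRET, Eu(K)-anti-GST donor, streptavidin-D2 acceptor, ex 340, em 617/671 nm / Read-out basis: percent loss of FRET ratio relative to control wells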
core dimer inh: inhibitors of HCV core protein dimerization, primary screen, biochemical, TR-FRET, high-throughput. 0.33% of 300,000 active. TR-FRET GST/Flag-core106 dimerization, 1536-well. inhibition, % at 5 µM. AID 1899, 2009;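 active = inhibition above the mean of all tested compounds plus 3 SD, set per screening campaign, cut at about 45% in these data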
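System: GST/Flag-tagged HCV core106 proteins. Incubation: compound-protein-antibody incubation 4 h at 22.5 °C. Technique: HTRF with 340 nm excitation, 617/671 nm emission. Medium: KF-containing HEPES buffer, pH 7.45, DTT, CHAPS, BSA. Read-out: inhibition (%) from 671 over 617 nm ratio. Also added: Eu(K)-anti-GST 90 ng/mL plus XL665-anti-Flag 1 µg/mL.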
* hit, by the source's call; ? = inconclusive; . = no result shown.

SMILES | MT1-MMP act inh | Vif inh | DAGLB inhibitor | NR2E3 ag-1 | NR2E3 ag-2 | core dimer inh
NC(=O)c1nsc(C(=O)N(c2cccc(F)c2)C(C(=O)NC2CCCC2)c2ccc(O)cc2)c1N (stereo unspecified) | 1 | 91* | 0 | -14 | -7 | 6
Cc1ccc(C)n1-c1cccc(C(=O)O)c1 | . | . | . | . | 33* | -82
O=C(Nc1cc(Cl)ccc1Cl)P(=O)(O)c1ccccc1 | 2 | 57* | 3 | -25 | . | .
COc1cccc(NC(=O)CN(C)C(=O)c2cc3c(s2)CCC3)c1 | . | . | . | . | 2 | 59*
CCCc1nc2c3ccccc3ccn2c1Cc1cccc(F)c1 | 3 | . | . | -38 | . | .
C#Cc1ccc([C@@H]2C=C(C(=O)NCc3ccccc3)O[C@H](OCc3ccc(CO)cc3)C2)cc1 | -1 | -4 | 1 | 17 | -1 | 47*
O=C(c1cc2ccccc2oc1=O)N(Cc1ccco1)Cc1cccs1 | -5 | 59* | 1 | -33 | -2 | 1
COc1cccc2cc(-c3nc(-c4cccs4)cs3)c(=O)oc12 | -1 | 6 | -12 | -148 | 1 | 51*
CN(Cc1ccccc1)S(=O)(=O)c1ccc2c(c1)CCC(=O)N2 | 2 | -2 | 0 | -31 | 2 | -6
CNc1ccc(Br)cc(C(=O)/C=C/c2cccc(OC)c2OC)c1=O | -6 | 75* | 5 | -4 | -1 | 0
CO[C@@H]1CN(C)C(=O)c2ccc(NS(=O)(=O)c3c(C)noc3C)cc2OC[C@@H](C)NC[C@@H]1C | -5 | . | . | . | . | .
CC1(c2ccccc2)CC(C)(C)N2C(=O)Cc3cccc1c32 (stereo unspecified) | 1 | -5 | -5 | 0 | 0 | -2
C=C[C@@]1(C)CC(=O)[C@]2(O)[C@@]3(C)[C@@H](O)CCC(C)(C)[C@@H]3[C@H](O)[C@H](OC(C)=O)[C@@]2(C)O1 | -2 | 75* | 0 | 35 | -1 | 0
CCN1CCN(S(=O)(=O)c2ccc(Cl)c(C(=O)NCCc3ccccc3)c2)CC1 | 1 | 1 | 0 | -56 | -2 | 0
O=c1ccn([C@@H]2O[C@H](CNCc3ccc(-n4cccn4)cc3)[C@@H](O)[C@H]2O)c(=O)[nH]1 | 5 | 96* | -1 | -7 | . | .
COc1ccc(-n2c(SCC(=O)Nc3ccccc3)nnc2-c2ccc(NS(=O)(=O)c3ccc(C)cc3)cc2)cc1 | 11 | -5 | 3 | -3 | 0 | 52*
CCOC(=O)c1ccccc1NC(=O)c1ccc2nc[nH]c2c1 | -1 | -3 | -5 | -4 | 2 | -6
CC(C)(C)c1ccc(-n2ncc3c2CCCC3NC(=O)c2ccncc2)cc1 (stereo unspecified) | -3 | -35 | -2 | -3 | 0 | 9
Cc1ccccc1NC(=O)NC1(C(=O)N2CCC(C(N)=O)CC2)CCCCC1 | 2 | -10 | 1 | 0 | 0 | -6
O=C(N/N=C/c1ccccc1)c1ccc(CN2C(=O)c3cccc4cccc2c34)cc1 | 0 | -3 | -6 | -12 | 1 | 13
Cc1ccc(C(=O)NN2CC(O)=C(c3nc(-c4cccc([N+](=O)[O-])c4)cs3)C2=N)cc1 | -2 | 1 | 3 | -1 | 5 | 54*
C=CC[n+]1ccc(/C=C2\C=Cc3cc(C)ccc3N2CC)c2ccccc21 | 61* | -27 | 10 | 93* | . | .
N#CC1=C(N)Oc2c(oc(CO)cc2=O)C1c1ccsc1 (stereo unspecified) | -23 | -7 | 0 | -29 | 0 | 6
CCS(=O)(=O)N1CCCC(C(=O)c2ccc(OC)cc2C)C1 (stereo unspecified) | 1 | 5 | 0 | -28 | 3 | 12
O=C1CC(=O)C(n2cncn2)C(c2cccc(Cl)c2)C1 (stereo unspecified) | 3 | -6 | 1 | -9 | 0 | -1
O=C1N[C@@H](Cc2ccccc2)C(=O)N2[C@@H]3N(S(=O)(=O)c4ccccc4)c4ccccc4[C@]3(Br)C[C@@H]12 | 1 | -5 | 3 | -21 | 4 | 23
